Residue numbers refer to the chain shown, from its start.
How the values were obtained:
P2X purinoceptor 7 [1] = target: T1, P2X purinoceptor 7 (Homo sapiens, UniProt Q99572); assay: Antagonist activity at recombinant human P2X7 receptor assessed as inhibition of BzATP-mediated Yo-Pro uptake measured for 1 hr by FLIPR assay
T1 sequence (Q99572 whole entry): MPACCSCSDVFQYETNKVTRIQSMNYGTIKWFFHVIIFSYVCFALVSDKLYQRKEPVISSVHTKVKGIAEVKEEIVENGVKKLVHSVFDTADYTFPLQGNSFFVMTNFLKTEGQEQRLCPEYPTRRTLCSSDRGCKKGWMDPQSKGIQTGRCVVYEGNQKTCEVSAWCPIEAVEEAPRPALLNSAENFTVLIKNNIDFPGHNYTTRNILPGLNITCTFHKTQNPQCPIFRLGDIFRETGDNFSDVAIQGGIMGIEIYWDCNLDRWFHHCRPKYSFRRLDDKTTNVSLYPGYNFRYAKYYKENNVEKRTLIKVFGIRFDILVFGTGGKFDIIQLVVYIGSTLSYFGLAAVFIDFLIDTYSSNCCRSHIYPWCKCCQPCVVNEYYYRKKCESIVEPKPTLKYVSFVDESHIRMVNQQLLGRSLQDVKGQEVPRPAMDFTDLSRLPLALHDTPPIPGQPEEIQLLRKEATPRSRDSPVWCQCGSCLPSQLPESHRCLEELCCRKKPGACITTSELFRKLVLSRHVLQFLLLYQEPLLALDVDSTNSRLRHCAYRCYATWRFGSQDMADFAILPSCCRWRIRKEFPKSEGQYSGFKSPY

P2X purinoceptor 7 [2] = target: T1, P2X purinoceptor 7; assay: Antagonist activity at human P2X7 receptor expressed in HEK293 cells assessed as inhibition of BzATP-induced accumulation of ethidium+ after 120 mins by fluorescence assay; format: cell-based
P2X purinoceptor 1 [3] = target: T2, P2X purinoceptor 1 (Rattus norvegicus, UniProt P47824); assay: Antagonist activity at recombinant rat P2X1 receptor expressed in Xenopus oocytes assessed as ion flux stimulation; format: cell-based
T2 sequence (P47824 whole entry): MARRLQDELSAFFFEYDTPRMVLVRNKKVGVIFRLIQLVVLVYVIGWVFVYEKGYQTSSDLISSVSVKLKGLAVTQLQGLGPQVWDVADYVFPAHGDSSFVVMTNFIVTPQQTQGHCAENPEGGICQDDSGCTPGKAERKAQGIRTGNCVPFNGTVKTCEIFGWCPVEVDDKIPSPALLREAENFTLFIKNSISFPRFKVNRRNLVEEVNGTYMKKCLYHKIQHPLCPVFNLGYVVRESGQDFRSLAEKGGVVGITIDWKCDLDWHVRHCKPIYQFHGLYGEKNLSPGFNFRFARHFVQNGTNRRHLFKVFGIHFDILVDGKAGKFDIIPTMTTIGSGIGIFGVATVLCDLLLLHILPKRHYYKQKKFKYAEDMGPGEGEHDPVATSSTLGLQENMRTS

P2X purinoceptor 1 [4] = target: T3, P2X purinoceptor 1 (Mus musculus, UniProt P51576); assay: Antagonist activity at recombinant mouse P2X1 receptor expressed in Xenopus oocytes assessed as inhibition of ATP-induced ion current preincubated for 20 mins followed by ATP addition by two-electrode voltage clamp assay; format: cell-based
T3 sequence (P51576 whole entry): T2 sequence (P47824 whole entry) with D60G, V108M, T113A, R180H, Q223L, N231S, K260E, H314R, H381R, V384A
How it was run: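 Defolliculated Xenopus oocytes were injected with mP2X1 or hP2X3 cRNA (40 nL), held 24 h at 18 °C in Barth's solution, then stored at 4 °C for up to 12 days. Two-electrode voltage clamp was run at Vh −70 mV in HEPES/BaCl2 buffer at pH 7.5. ATP was superfused for 60–120 s with 20 min washout. Currents were normalized to the ATP response, giving % inhibition or IC50 from inhibition curves; mean ± SEM, n≥3.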

| SMILES | IC50 (P2X purinoceptor 7 [1]) | IC50 (P2X purinoceptor 7 [2]) | IC50 (P2X purinoceptor 1 [3]) | IC50 (P2X purinoceptor 1 [4]) |
| --- | --- | --- | --- | --- |
| CN([C@@H](Cc1ccc(OS(=O)(=O)c2cccc3cnccc23)cc1)C(=O)N1CCN(c2ccccc2)CC1)S(=O)(=O)c1cccc2cnccc12 | 210 nM | 158 nM | – | – |
| Cc1nc(/N=N/c2ccc(C(=O)O)cc2)c(COP(=O)(O)O)c(C=O)c1O | – | – | 43 nM | 30 nM |
